# Screening results as filed in PubChem.
# MBD2 DNA inh = inhibitors of MBD2 binding to methylated DNA, primary screen, biochemical, TR-FRET, DNA-binding domain, human; Methyl-CpG-binding domain protein 2 (Homo sapiens), Q9UBB5; hit rate 0.31% among 370,000; AID 686964, 2013; inhibition, % at 4.4 µM; MBD2 binding to methylated oligonucleotide; in the data active = inhibition above about 13%
# ABHD5-PLIN5 inh = ABHD5-PLIN5 interaction inhibitors, primary screen, cell lysate, split luciferase complementation, luminescence. Perilipin-5 (Homo sapiens) + 1-acylglycerol-3-phosphate O-acyltransferase ABHD5 (Homo …. Split G. princeps luciferase complementation, 4 h. inhibition, % at 4 µM. hit rate 0.78% among 360,000;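 active = inhibition above the mean inhibition across every tested compound plus 3 SD, cut at about 22% in these data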;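 also: 0% = DMSO only wells and the 100% control is not disclosed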
# LEDGF integ inh = blockers of LEDGF/p75-dependent integrase strand transfer – biochemical, TR-FRET, high throughput, primary screen. TR-FRET IN-LEDGF/p75 DNA integration, Eu/Cy5. inhibition, % at 3.7 µM. hit rate 0.64% among 370,000. AID 743269, 2014;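 active = inhibition above the screen-wide mean plus 3 SD, cut at about 13% in these data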;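 also: signal is the Cy5 over europium emission ratio at 671 and 618 nm; 0% = plate median of compound wells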
# UHRF1 binding = UHRF1 methylated DNA binding inhibitors, primary screen, counter-screen for MBD2 inhibitor project, biochemical, TR-FRET, human UHRF1, single concentration; UHRF1 binding to methylated oligo; inhibition, % at 4.4 µM; hit rate 0.75% among 370,000; AID 687016, 2013;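 also: UHRF1 SRA domain binding a hemimethylated CpG hairpin DNA probe; 0% = median of test compound wells and 100% = reference inhibitor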
# Target sequence (Q96T88 whole entry, looked up, the tested form may be a part): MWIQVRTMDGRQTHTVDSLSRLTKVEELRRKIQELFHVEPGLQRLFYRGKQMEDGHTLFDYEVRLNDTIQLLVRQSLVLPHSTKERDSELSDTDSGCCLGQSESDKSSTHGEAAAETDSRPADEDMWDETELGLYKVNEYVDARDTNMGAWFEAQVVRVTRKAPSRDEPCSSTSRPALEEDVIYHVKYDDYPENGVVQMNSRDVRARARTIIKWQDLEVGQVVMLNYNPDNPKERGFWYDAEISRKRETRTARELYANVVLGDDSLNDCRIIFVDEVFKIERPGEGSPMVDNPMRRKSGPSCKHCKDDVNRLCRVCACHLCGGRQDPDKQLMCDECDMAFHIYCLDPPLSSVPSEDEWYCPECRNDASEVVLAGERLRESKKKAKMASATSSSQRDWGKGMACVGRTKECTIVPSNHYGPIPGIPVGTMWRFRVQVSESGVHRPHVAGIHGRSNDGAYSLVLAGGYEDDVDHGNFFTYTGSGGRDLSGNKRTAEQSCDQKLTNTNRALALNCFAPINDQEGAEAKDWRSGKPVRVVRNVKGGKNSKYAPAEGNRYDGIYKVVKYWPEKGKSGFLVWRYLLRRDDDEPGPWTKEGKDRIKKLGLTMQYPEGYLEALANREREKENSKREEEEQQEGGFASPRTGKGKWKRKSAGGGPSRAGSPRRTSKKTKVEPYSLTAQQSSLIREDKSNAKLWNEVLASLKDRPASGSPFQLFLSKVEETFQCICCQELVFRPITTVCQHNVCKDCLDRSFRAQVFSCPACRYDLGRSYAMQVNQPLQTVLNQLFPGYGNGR
# RBBP9 inhibitor = human RBBP9 inhibitors, primary screen, biochemical, fluorescence polarization, FP-Rh probe, HTS | Serine hydrolase RBBP9 (Homo sapiens), O75884 | recombinant RBBP9 | inhibition, % at 7.94 µM | hit rate 0.2% among 220,000 | AID 1515, 2009;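 active = inhibition above the campaign mean of all tested compounds plus 3 SD, cut at about 14% in these data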;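 also: plate controls were DMSO wells with RBBP9 for no effect and wells lacking RBBP9 protein for full effect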
#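 system = RBBP9 protein | input = RBBP9 at 2.5 µM in dispensed solution, before mixing | measured by = fluorescence polarization (mP), excitation 525 nm, emission 598 nm | incubation = enzyme-compound preincubation 30 min, then probe labeling 45 min, 25 °C | buffer or medium = Tris-NaCl-Pluronic buffer, pH 8.0 | compound = single dose 7.94 µM | also added = FP-Rh probe, 375 nM dispensing solution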
# PRMT1 FP inh = PRMT1 methyltransferase inhibitors, primary screen, biochemical, fluorescence polarization; inhibition, % at 2.79 µM; recombinant PRMT1, activity-based probe fluorescence polarization; Protein arginine N-methyltransferase 1 (Homo sapiens), Q99873; hit rate 1.3% among 370,000;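 active = inhibition above about 21% made by adding two undisclosed values, limit read from the data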
# PRMT1 inh conf = PRMT1 methyltransferase inhibitors, confirmation, biochemical, fluorescence polarization, triplicate. recombinant His-PRMT1, activity-based probe fluorescence polarization. shares compounds with PRMT1 FP inh. inhibition, % at 2.79 µM. AID 687036, 2013. hit rate 42% among 3,300;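 active = mean inhibition across replicates above the hit cutoff derived for the earlier primary screen, cut at about 22% in these data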
# UHRF1 DNA bind = UHRF1 methylated DNA binding inhibitors, counter-screen for MBD2 inhibitor project, biochemical, TR-FRET, human UHRF1 | shares compounds with MBD2 DNA inh | UHRF1 binding to methylated oligonucleotide | inhibition, % at 4.4 µM | hit rate 25% among 1,000;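 also: UHRF1 SRA domain binding a labeled hemimethylated CpG hairpin DNA; 0% = vehicle only and 100% = reference inhibitor with vehicle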
# MBD2 confirm = inhibitors of MBD2 binding to methylated DNA, confirmation, biochemical, TR-FRET, DNA-binding domain, human; shares compounds with MBD2 DNA inh; TR-FRET MBD2-DBD binding to methylated oligonucleotide; inhibition, % at 4.4 µM; hit rate 26% among 1,000; in the data active = inhibition above about 14%
# IN multimer act = HIV-1 IN multimer formation enhancers, counter-screen for LEDGF/p75 integration inhibitor project, biochemical, TR-FRET; shares compounds with LEDGF integ inh; TR-FRET HIV-1 integrase multimerization; activation, % at 7.7 µM; hit rate 17% among 2,000; AID 1053131, 2014; in the data active = activation above about 8.9%
# TR-FRET interf = TR-FRET optical interference artefacts, confirmation, artefact control for LEDGF/p75-dependent integration inhibitor project, biochemical, HIV-1 IN multimerization; shares compounds with LEDGF integ inh; TR-FRET optical interference counterscreen; inhibition, % at 7.7 µM; 2,000 tested, under 10 active; AID 1053135, 2014;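 active = inhibition above the mean over all tested compounds plus 3 SD, which no compound reached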;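 also: 0% = integrase with antibodies and DMSO and 100% = antibodies without integrase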
# LEDGF integ conf = inhibitors of HIV-1 IN-LEDGF/p75 DNA integration, confirmation, biochemical, TR-FRET; TR-FRET LEDGF/p75-dependent HIV-1 integration; hit rate 36% among 2,000; AID 1053136, 2014; shares compounds with LEDGF integ inh; inhibition, % at 3.7 µM; in the data active = inhibition above about 14%
# Active calls of the source: *; · = not tested or not shown. Rows were chosen to be rich in hits. Some 3.1% of all compounds tested hit in one or more screens of this group. Rule as the data show it, unless noted: active = inhibition above about 21%; inactive = the rest.
SMILES,MBD2 DNA inh,ABHD5-PLIN5 inh,LEDGF integ inh,UHRF1 binding,RBBP9 inhibitor,PRMT1 FP inh,PRMT1 inh conf,IN multimer act,TR-FRET interf,LEDGF integ conf,others
O=C(Nc1ccccc1)/C(=C\c1ccc2c(c1)OCO2)NC(=O)c1ccco1,-1,-5,-1,-2,2,0,·,·,·,·,
Cc1ccc(/C=C/C(=O)c2ccccc2O)cc1,2,21,-2,-2,1,3,·,·,·,·,
Cc1ccc(Cc2c(-c3ccc(Cl)cc3)nc3c(C)cc(Br)cn23)cc1,-4,-11,6,4,·,-5,·,·,·,·,
OCCNc1ncnc2c1ncn2[C@H]1CN(Cc2ccco2)C[C@@H](CO)O1,2,4,-1,0,·,3,·,·,·,·,
Cc1ccc2c(nc3s/c(=C\c4ccc(-c5ccccc5C(=O)O)o4)c(=O)n32)c1C,15*,1,11,34*,·,29*,3,·,·,·,UHRF1 DNA bind=15;MBD2 confirm=5
O=S(=O)(c1ccc(CN2CCOCCOCCN(Cc3ccc(S(=O)(=O)C(F)(F)F)cc3)CCOCC2)cc1)C(F)(F)F,1,·,1,0,·,-3,·,·,·,·,
O=S(=O)(O)c1cc(Cl)cc(N=Nc2ccc(O)cc2O)c1O,0,4,72*,19,·,86*,65*,14*,-70,31*,
S=c1[nH]nc(-c2cc(-c3ccco3)[nH]n2)n1-c1ccccc1Cl,3,2,14*,17,-5,41*,12,2,-9,15*,
CN(C)c1ccc2nc3ccc(=O)cc-3sc2c1,12,-9,73*,55*,·,60*,35*,85*,-303,82*,
C=CCN1[C@@H](C)COc2cc(N3CCCC3)ccc2S1(=O)=O,1,·,0,1,·,0,·,·,·,·,
COc1ccc(OC)c(CN(CC(F)(F)F)S(=O)(=O)c2ccccc2Br)c1,-3,·,3,-1,·,-1,·,·,·,·,
CCOC(=O)C1=C(N)n2c(s/c(=C\c3ccco3)c2=O)=C(C(=O)OC(C)C)C1c1ccco1 (stereo not drawn),12,-2,51*,21*,-3,43*,6,2,-6,-1,
Cc1ccc(NC(=O)C[n+]2cc(-c3ccc(C)cc3)n3c2CCC3)cc1,-8,8,-2,1,-1,-2,·,·,·,·,
CC(=O)Nc1ccccc1O,-4,4,0,-2,0,-1,·,·,·,·,
O=C(NCCc1ccc(F)cc1)c1cc2ccccn2n1,-7,·,1,1,·,-8,·,·,·,·,
O=c1[nH]c2cc3c(cc2cc1CN(Cc1cccnc1)Cc1nnnn1Cc1ccco1)OCCO3,11,-24,39*,34*,-8,35*,27*,14*,-72,28*,
CCOC(=O)C1=C(O)/C(=C\c2ccc(CNS(=O)(=O)c3ccc(Br)cc3)o2)N=C1C,-2,13,22*,5,-1,34*,15,3,-11,-3,
C=CCn1c(SCC(=O)Nc2ccccc2-c2ccccc2)nnc1-c1ccccc1,1,·,2,3,·,-6,·,·,·,·,
CNc1ccc(Br)cc(C(=O)/C=C/c2cccc(OC)c2OC)c1=O,-6,21,16*,1,5,30*,18,2,-11,27*,
O=C1C=CC(=O)c2c(O)c(N3CCN(CCOCCO)CC3)c(Br)c(O)c21,10,-2,50*,40*,·,66*,93*,99*,-352,83*,
Nc1ccc(O)cc1C(=O)OCC(=O)c1ccc(C2CCCCC2)cc1,5,-7,15*,-2,-1,29*,-1,0,0,0,
Cc1cc(C)c2c(N)c(S(=O)c3ccc(C(C)(C)C)cc3)sc2n1 (stereo not drawn),-1,-5,36*,1,2,33*,2,1,-4,-4,
COc1cc(OC)cc(-c2csc(N3CCC(C(N)=O)CC3)n2)c1,-5,·,-1,-1,·,-3,·,·,·,·,
CC(=O)Nc1ccc(S(=O)(=O)NCC2CCN(C(=O)C(=O)c3cc4ccccc4o3)CC2)cc1,1,·,0,2,·,2,·,·,·,·,
COC(=O)C1CN(Cc2ccc(OC)cc2)CCS(=O)(=O)N1Cc1cn(Cc2ccc(C)cc2)nn1 (stereo not drawn),1,·,-2,7,·,-4,·,·,·,·,
FC(F)(F)c1ccccc1Cc1c(-c2ccco2)nc2c3ccccc3ccn12,13*,·,1,21,·,32*,23*,·,·,·,UHRF1 DNA bind=14;MBD2 confirm=8
NC(=S)NNc1ccc(Cl)c(Cl)c1,-1,-12,2,1,-1,12,·,·,·,·,
O=C(/C=C/c1ccco1)c1cccnc1,31*,9,67*,84*,·,47*,19,3,-15,51*,UHRF1 DNA bind=44*;MBD2 confirm=20*
C#CCOCCOCCOCCNc1nc(N2CCN(C(=O)CCCCCCCCCCNC(=O)Cn3cc(C[C@@H](C)O)nn3)CC2)nc(N2CCN(C(=O)CCCCCCCCCCNC(=O)Cn3cc(C[C@@H](C)O)nn3)CC2)n1,3,15,-1,0,·,0,·,·,·,·,
C(=C\c1ccco1)/c1ccc2ccccc2n1,7,12,18*,25*,-2,38*,12,17*,-86,37*,
